According to ChEMBL document CHEMBL1687714, “Genetic analysis of fenhexamid-resistant field isolates of the phytopathogenic fungus Botrytis cinerea” (Antimicrob Agents Chemother, 2008):
Active and inactive are the calls of the source. The calls are words filed in the database; no cut-off is given here.

Legend:
[1] = test system: Botrytis cinerea; assay: Antifungal activity against highly fenhexamid-resistant Botrytis cinerea MK5-14 assessed as inhibition of germ tube elongation after 24 hrs; format: functional, organism-based; settings: MK5-14, 24 h
[2] = test system: Botrytis cinerea; assay: Antifungal activity against fenhexamid-senistive Botrytis cinerea SAS56 assessed as inhibition of mycelium growth measured over 5 days; format: functional, organism-based; settings: SAS56, 120 h
[3] = test system: Botrytis cinerea; assay: Antifungal activity against highly fenhexamid-resistant Botrytis cinerea 440b assessed as inhibition of mycelium growth measured over 5 days; format: functional, organism-based; settings: 120 h
[4] = test system: Botrytis cinerea; assay: Antifungal activity against highly fenhexamid-resistant Botrytis cinerea 506b assessed as inhibition of mycelium growth measured over 5 days; format: functional, organism-based; settings: 120 h
[5] = test system: Botrytis cinerea; assay: Antifungal activity against Botrytis cinerea 1837 expressing erg27 HydR3+ alleles assessed as appearance of dense mycelium up to 20 ug/ml; format: functional, organism-based
Outline: (§1)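 Spores of parental strains were spread on YSS (synthetic complete) medium containing fenhexamid at several concentrations, without hygromycin B. Growth was scored after 7 days at 21°C.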

[6] = test system: Botrytis cinerea; assay: Antifungal activity against Botrytis cinerea 223b expressing erg27 HydR3+ alleles assessed as appearance of dense mycelium up to 20 ug/ml; format: functional, organism-based; outline: as §1
[7] = test system: Botrytis cinerea; assay: Antifungal activity against Botrytis cinerea B05.10 harboring TELerg F412I mutant assessed as appearance of mycelium growth up to 20 ug/ml; format: functional
Outline: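 B05.10 transformants carrying the erg27 allele on the pFTELerg plasmid were grown on rich medium with hygromycin B until conidiation. Spores were spread on YSS (synthetic complete) medium with 50 µg ml–1 hygromycin B and fenhexamid at 1 to 20 µg ml–1. After 7 days at 21°C, spores developing mycelium were scored under the microscope.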

[8] = test system: Botrytis cinerea; assay: Antifungal activity against Botrytis cinerea 286 harboring TELerg S336C mutant at 2 ug/ml relative to wild-type; format: functional, organism-based
Outline: (§2)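 In the dominance test, the recipient strains 453b and 286 were transformed with different erg27 alleles. Spores of the transformants were grown on YSS medium containing fenhexamid at different concentrations and 50 µg ml–1 hygromycin B. Parental strains were grown without hygromycin. Growth was scored after 7 days at 21°C.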

[9] = test system: Botrytis cinerea; assay: Antifungal activity against HydR3 deficient Botrytis cinerea 453 harboring TELerg F412I mutant at 10 ug/ml relative to wild-type; format: functional, organism-based; outline: as §2
[10] = test system: Botrytis cinerea; assay: Antifungal activity against highly fenhexamid-resistant Botrytis cinerea 05-AVB assessed as inhibition of germ tube elongation after 24 hrs; format: functional, organism-based

CC1(C(=O)Nc2ccc(O)c(Cl)c2Cl)CCCCC1 [FENHEXAMID]
EC50 [1]: > 5 µg/mL | EC50 [2]: < 0.1 µg/mL | EC50 [3]: > 10 µg/mL | EC50 [4]: > 10 µg/mL | Activity [5]: inactive | Activity [6]: inactive | Activity [7]: 10% | Activity [8]: inactive | Activity [9]: inactive | EC50 [10]: > 10 µg/mL
